# Experimental data of several laboratories.
# Observed: enzyme activity
# Action: inhibitor
# LCK phosphorylated: Tyrosine-protein kinase Lck, phosphorylated (LCK, Homo sapiens, UniProt P06239)
# LCK: Tyrosine-protein kinase Lck (LCK, Homo sapiens, UniProt P06239)
Compound,target,technique,tested at,remaining activity [%]
COc1cc(Cl)c(C(=O)N[C@@H](CN[C@H]2CC[C@@H](N)CC2)Cc2ccc(C#N)cc2)cc1-c1ccc(CN[C@H](C)c2ccc(C)cc2)o1,LCK phosphorylated,,1 µM,85
O=C(Nc1cnn(-c2csc(C(=O)NC3COC3)c2)c1)Nc1c(F)cccc1Cl,LCK,,5 µM,94.2
Nc1nc(Nc2ccccc2)sc1C(=O)c1c(F)cccc1F,LCK,,10 µM,49
CC(C)(C)c1nc(-c2cccc(NS(=O)(=O)c3c(F)cccc3F)c2F)c(-c2ccnc(N)n2)s1,LCK,radiometric,1 µM,38
COc1cc(Nc2cnc(C#N)c(O[C@H](C)CN(C)C)n2)ncc1-c1cnn(C)c1,LCK,radiometric,1 µM,60
N#CCCc1ccc2c(c1)-c1[nH]c3ccc([N+](=O)[O-])cc3c1CC(=O)N2,LCK,,0.5 µM,78.2
Cc1ccc(NC(=O)c2ccc(C)c(C(F)(F)F)c2)cc1C#Cc1nn(C2CCC(O)CC2)c2ncnc(N)c12 (centres unmarked),LCK,,10 µM,0
COc1cc(Nc2c(C#N)cnc3cc(OCCCN4CCN(C)CC4)c(OC)cc23)c(Cl)cc1Cl,LCK,,0.5 µM,1.88
FC(F)c1nc2ccccc2n1-c1nc(N2CCOCC2)nc(N2CCOCC2)n1,LCK,,10 µM,89
O=C1NC(=O)c2cc(Nc3ccc(F)cc3)c(Nc3ccc(F)cc3)cc21,LCK,,0.5 µM,98.4
O=C(Nc1cnn(-c2csc(C(=O)NC3COC3)c2)c1)Nc1ccccc1Cl,LCK,,5 µM,99.1
Cc1cnc(NC2CCOCC2)nc1-n1cnc(C(=O)NC(CN)c2cc(F)cc(Cl)c2)c1 (centres unmarked),LCK,radiometric,1 µM,100
O=C1Nc2ccc(Cl)cc2C1=Cc1cc(Cl)c(O)c(Cl)c1,LCK,,0.5 µM,88.2
Nc1nc(NC2CCCCC2)sc1C(=O)c1ccccc1,LCK,,10 µM,86
CCCOc1ccc(OC)c(F)c1C(=O)c1ccc(C(=O)N[C@@H]2CNC[C@H]2NC(=O)c2ccc3[nH]ncc3c2)cc1,LCK phosphorylated,,10 µM,18
Cc1[nH]c(/C=C2\C(=O)Nc3ccc(F)cc32)c(C)c1C(=O)N[C@H]1CCN(C(=O)N(C)C)C1,LCK,,0.1 µM,87
C[S+]([O-])c1ccc(-c2nc(-c3ccncc3)c(-c3ccc(F)cc3)[nH]2)cc1 (centres unmarked),LCK,,0.5 µM,95
Cn1c(=O)n(-c2ccc(C(C)(C)C#N)cc2)c2c3cc(-c4cnc5ccccc5c4)ccc3ncc21,LCK,,10 µM,54
O=c1cc(-c2cccc3c2Sc2ccccc2S3)oc(N2CCOCC2)c1,LCK,,0.5 µM,98.1
CCN(CC)c1ccc(C2=NNC(=O)CC2C)cc1[N+](=O)[O-] (centres unmarked),LCK phosphorylated,,10 µM,104
